From ChEMBL document CHEMBL4373711, “Development of 3,5-Dinitrophenyl-Containing 1,2,4-Triazoles and Their Trifluoromethyl Analogues as Highly Efficient Antitubercular Agents Inhibiting Decaprenylphosphoryl-β-d-ribofuranose 2'-Oxidase” (J Med Chem, 2019)
Active and inactive are the calls of the source.

Legend:
[1] = Cytotoxicity against human A431 cells assessed as cell viability at 30 uM after 48 hrs by CellTiter 96 aqueous one solution assay relative to control; format: cell-based, A-431; settings: read-out: Activity
Procedure, shortened: (§1)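 HepG2 (DMEM, 10% FBS, 1 mM pyruvate) or A431 (DMEM, 10% FBS) seeded 10,000 cells/well, 24 h at 37 °C, 5% CO2, then 30 µM compound for 48 h. MTS reagent 60 min, absorbance 490 nm, background subtracted; 0.1% DMSO vehicle = 100%, 10% SDS = 0% viability.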

[2] = system: Mycobacterium tuberculosis; experiment: Antimycobacterial activity against Mycobacterium tuberculosis H37Rv CNCTC My 331/88 after 14 days; format: functional; settings: H37Rv CNCTC My 331/88, 336 h
Procedure, shortened: (§2)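 M. tuberculosis strains (H37Rv and clinical MDR/XDR isolates) tested by microdilution in Šula's semisynthetic medium. Compounds were dissolved in DMSO and tested at 32 to 0.03 µM in twofold steps. Inoculum was a 1.0 McFarland suspension diluted 10-3. Plates were incubated at 37 °C and read at 14 and 21 days.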

Mycobacterium avium [3] = experiment: Antimycobacterial activity against Mycobacterium avium CNCTC My 330/88 after 21 days; format: functional; settings: CNCTC My 330/88, 504 h
Procedure, shortened: (§3)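 M. avium was tested by microdilution in Šula's semisynthetic medium, with compounds dissolved in DMSO and serially diluted from 1000 down to 1. Inoculum was a 1.0 McFarland suspension diluted 10-5. Plates were incubated at 37 °C and read at 14 and 21 days. […] Isoniazid and rifampicin served as standards.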

Pseudomonas aeruginosa = experiment: Antibacterial activity against Pseudomonas aeruginosa ATCC 27853 CCM 3955 at highest concentration measured after 24 to 48 hrs by alamar blue dye based broth microdilution assay; format: functional, organism-based
Staphylococcus aureus [4] = experiment: Antibacterial activity against methicillin-resistant Staphylococcus aureus subsp. aureus ATCC 43300 CCM 4750 at highest concentration measured after 24 to 48 hrs by alamar blue dye based broth microdilution assay; format: functional, organism-based
[5] = system: Trichophyton interdigitale; experiment: Antifungal activity against Trichophyton interdigitale ATCC 9533 CCM 8377 at highest concentration measured after 72 to 120 hrs by alamar blue dye based broth microdilution assay; format: functional
Candida albicans = experiment: Antifungal activity against Candida albicans ATCC 24433 CCM 8320 at highest concentration measured after 24 to 48 hrs by alamar blue dye based broth microdilution assay; format: functional, organism-based
Mycobacterium kansasii [6] = experiment: Antimycobacterial activity against Mycobacterium kansasii 6509/96 after 21 days; format: functional; settings: 6509/96, 504 h
Procedure, shortened: (§4)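 Microdilution in Šula's semisynthetic medium; compounds in DMSO at 32–0.03 µM. Inoculum from 1.0 McFarland suspension diluted 10-4. […] Isoniazid and rifampicin as reference drugs.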

Mycobacterium kansasii [7] = experiment: Antimycobacterial activity against Mycobacterium kansasii 6509/96 after 7 days; format: functional; settings: 6509/96, 168 h; procedure, shortened: as §4
Candida parapsilosis = experiment: Antifungal activity against Candida parapsilosis ATCC 22019 CCM 8260 at highest concentration measured after 24 to 48 hrs by alamar blue dye based broth microdilution assay; format: functional, organism-based
Mycobacterium avium [8] = experiment: Antimycobacterial activity against Mycobacterium avium CNCTC My 330/88 after 14 days; format: functional; settings: CNCTC My 330/88, 336 h; procedure, shortened: as §3
[9] = Cytotoxicity against human HepG2 cells assessed as cell viability at 30 uM after 48 hrs by CellTiter 96 aqueous one solution assay relative to control; format: cell-based; settings: read-out: Activity; procedure, shortened: as §1
Pichia kudriavzevii = experiment: Antifungal activity against Candida krusei ATCC 6258 CCM8271 at highest concentration measured after 24 to 48 hrs by alamar blue dye based broth microdilution assay; format: functional, organism-based
Escherichia coli = experiment: Antibacterial activity against Escherichia coli ATCC 25922 CCM 3954 at highest concentration measured after 24 to 48 hrs by alamar blue dye based broth microdilution assay; format: functional, organism-based
Serratia marcescens = experiment: Antibacterial activity against Serratia marcescens at highest concentration measured after 24 to 48 hrs by alamar blue dye based broth microdilution assay; format: functional, organism-based
Mycobacterium kansasii [10] = experiment: Antimycobacterial activity against Mycobacterium kansasii CNCTC My 235/80 after 14 days; format: functional; settings: CNCTC My 235/80, 336 h; procedure, shortened: as §4
Enterococcus faecalis = experiment: Antibacterial activity against Enterococcus faecalis ATCC 29212 CCM 4224 at highest concentration measured after 24 to 48 hrs by alamar blue dye based broth microdilution assay; format: functional, organism-based
Mycobacterium kansasii [11] = experiment: Antimycobacterial activity against Mycobacterium kansasii CNCTC My 235/80 after 7 days; format: functional; settings: CNCTC My 235/80, 168 h; procedure, shortened: as §4
Staphylococcus aureus [12] = experiment: Antibacterial activity against Staphylococcus aureus subsp. aureus ATCC 29213 CCM 4223 at highest concentration measured after 24 to 48 hrs by alamar blue dye based broth microdilution assay; format: functional, organism-based
A-431 = experiment: Cytotoxicity against human A431 cells assessed as reduction in cell viability after 48 hrs by CellTiter 96 aqueous one solution assay; format: cell-based; settings: A-431, 48 h
Candida tropicalis = experiment: Antifungal activity against Candida tropicalis ATCC 750 CCM 8264 at highest concentration measured after 24 to 48 hrs by alamar blue dye based broth microdilution assay; format: functional, organism-based
Klebsiella pneumoniae = experiment: Antibacterial activity against Klebsiella pneumoniae at highest concentration measured after 24 to 48 hrs by alamar blue dye based broth microdilution assay; format: functional, organism-based
Mycobacterium kansasii [13] = experiment: Antimycobacterial activity against Mycobacterium kansasii 6509/96 after 14 days; format: functional; settings: 6509/96, 336 h; procedure, shortened: as §4
Aspergillus fumigatus = experiment: Antifungal activity against Aspergillus fumigatus ATCC 204305 at highest concentration measured after 24 to 48 hrs by alamar blue dye based broth microdilution assay; format: functional, organism-based
[14] = system: Staphylococcus epidermidis; experiment: Antibacterial activity against Staphylococcus epidermidis at highest concentration measured after 24 to 48 hrs by alamar blue dye based broth microdilution assay; format: functional, organism-based
Aspergillus flavus = experiment: Antifungal activity against Aspergillus flavus CCM 8363 at highest concentration measured after 24 to 48 hrs by alamar blue dye based broth microdilution assay; format: functional, organism-based
Lichtheimia corymbifera = experiment: Antifungal activity against Lichtheimia corymbifera CCM 8077 at highest concentration measured after 24 to 48 hrs by alamar blue dye based broth microdilution assay; format: functional, organism-based
HepG2 = experiment: Cytotoxicity against human HepG2 cells assessed as reduction in cell viability after 48 hrs by CellTiter 96 aqueous one solution assay; format: cell-based; settings: HepG2, 48 h
[15] = system: Mycobacterium tuberculosis; experiment: Antimycobacterial activity against Mycobacterium tuberculosis H37Rv CNCTC My 331/88 after 21 days; format: functional; settings: H37Rv CNCTC My 331/88, 504 h; procedure, shortened: as §2
Mycobacterium kansasii [16] = experiment: Antimycobacterial activity against Mycobacterium kansasii CNCTC My 235/80 after 21 days; format: functional; settings: CNCTC My 235/80, 504 h; procedure, shortened: as §4

O=[N+]([O-])c1cc(CSc2nnc(-c3ccccc3)n2-c2ccc(Cl)c(Cl)c2)cc([N+](=O)[O-])c1
134%: viability at 48 h, 30 µM [9]
0.5 µM: MIC99 (Mycobacterium kansasii [7]) | MIC99 (Mycobacterium kansasii [11])
1 µM: MIC99 [2] | MIC99 (Mycobacterium kansasii [10]) | MIC99 (Mycobacterium kansasii [13])
2 µM: MIC99 (Mycobacterium kansasii [6]) | MIC99 [15] | MIC99 (Mycobacterium kansasii [16])
> 30 µM: IC50 (A-431) | IC50 (HepG2)
136%: viability at 48 h, 30 µM [1]
125 µM: MIC99 (Mycobacterium avium [3]) | MIC99 (Mycobacterium avium [8])
inactive: Activity (Pseudomonas aeruginosa) | Activity (Staphylococcus aureus [4]) | Activity [5] | Activity (Candida albicans) | Activity (Candida parapsilosis) | Activity (Pichia kudriavzevii) | Activity (Escherichia coli) | Activity (Serratia marcescens) | Activity (Enterococcus faecalis) | Activity (Staphylococcus aureus [12]) | Activity (Candida tropicalis) | Activity (Klebsiella pneumoniae) | Activity (Aspergillus fumigatus) | Activity [14] | Activity (Aspergillus flavus) | Activity (Lichtheimia corymbifera)

O=[N+]([O-])c1cc(-c2nnc(SCc3ccc(Cl)cc3)n2Cc2ccccc2)cc(C(F)(F)F)c1
68%: viability at 48 h, 30 µM [9]
250 µM: MIC99 (Mycobacterium avium [3]) | MIC99 (Mycobacterium avium [8])
0.5 µM: MIC99 [2] | MIC99 (Mycobacterium kansasii [6]) | MIC99 (Mycobacterium kansasii [7]) | MIC99 (Mycobacterium kansasii [10]) | MIC99 (Mycobacterium kansasii [11]) | MIC99 (Mycobacterium kansasii [13]) | MIC99 [15] | MIC99 (Mycobacterium kansasii [16])
inactive: Activity (Pseudomonas aeruginosa) | Activity (Staphylococcus aureus [4]) | Activity [5] | Activity (Candida albicans) | Activity (Candida parapsilosis) | Activity (Pichia kudriavzevii) | Activity (Escherichia coli) | Activity (Serratia marcescens) | Activity (Enterococcus faecalis) | Activity (Staphylococcus aureus [12]) | Activity (Candida tropicalis) | Activity (Klebsiella pneumoniae) | Activity (Aspergillus fumigatus) | Activity [14] | Activity (Aspergillus flavus) | Activity (Lichtheimia corymbifera)
> 30 µM: IC50 (A-431) | IC50 (HepG2)
121%: viability at 48 h, 30 µM [1]
